Calls of active or inactive are those of the source. The rule behind the calls is not given here.
Columns and labels:
[1] = system: Rattus norvegicus; assay: Mean maximum percent lowering of glucose was determined at a single dose of 10 mg/kg, subcutaneously using rat oral glucose tolerance test; IA = inactive; assay type: functional, organism-based; parameters: dose 10 mg/kg
Procedure, shortened: (§1)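 Rats given a single 10 mg/kg sc dose, calculated as free base. Blood glucose is compared with controls at each time point by unpaired Student's t-test; a significant lowering at any point (95% confidence) counts as active. Each rat's maximum percent lowering from the matched control mean is averaged to give the mean maximum percent lowering.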

[2] = system: Rattus norvegicus; assay: Mean maximum percent lowering of glucose at a single dose of 10 mg/kg, subcutaneously using rat oral glucose tolerance test.; assay type: functional; settings: route subcutaneous; procedure, shortened: as §1
[3] = organism: Rattus norvegicus; assay: Effective dose to produce a 30% maximum decrease of glucose from control; assay type: functional
Procedure, shortened: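 Rats, subcutaneous dosing at 10, 5 and 2.5 mg/kg, calculated as free base. For each rat, the maximum percent lowering of blood glucose from the control group mean at the matched time point is taken. The dose giving a 30% decrease, with its 95% CI, comes from regression of mean maximum percent decrease versus log dose (mg/kg).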

SMILES	IA [1]	Lowering [2] [%]	ED30 [3] [mg/kg]
C/C(=N\C(=N\c1ccccc1)N1CCOCC1)N1CCN(C)CC1	inactive	–	–
C/C(=N\C(=N\c1ccccc1)N1CCOCC1)N(Cc1ccccc1)c1ccccc1	–	17	–
CC(=O)N/C(C)=N/C(=N/c1ccccc1)N1CCOCC1	–	22	–
CN(C)/C(CC(C)(C)C)=N/C(=N/c1ccccc1)N1CCOCC1	–	37	5.9
CC(=N/C(C)(C)C)/N=C(/Nc1ccccc1)N1CCOCC1	–	45	4.2
CC(=N/S(C)(=O)=O)/N=C(/Nc1ccccc1)N1CCOCC1	inactive	–	–
CC(C)/N=C(\N=C(\Nc1ccccc1)N1CCOCC1)C(C)C	–	23	–
CC(=N/C(C)C)/N=C(/Nc1ccccc1)N1CCOCC1	–	42	3.9
CN/C(=N/C(=N/c1ccccc1OC)N1CCOCC1)C(C)C	–	21	–
CCCCCC/C(=N\C(=N\c1ccccc1)N1CCOCC1)N(C)C	–	31	–
C/C(=N\C(=N\c1ccccc1)N1CCOCC1)N(C)c1ccccc1	–	20	–
CN(C)/C(=N/C(=N/c1ccccc1)N1CCOCC1)c1ccccc1	–	25	–
CN(C)/C=N/C(=N/c1ccccc1)N1CCOCC1	–	22	–
CC(=N/Cc1ccccc1)/N=C(/Nc1ccccc1)N1CCOCC1	–	50	4.3
C/N=C(\N=C(\Nc1ccccc1)N1CCOCC1)C(C)C	–	52	1.5
C/C(=N\C(=N\c1ccccc1)N1CCOCC1)N(C)C	–	38	6.7
C/N=C(\N=C(\Nc1ccccc1)N1CCCC1)C(C)C	–	43	–
CCC/N=C(C)\N=C(\Nc1ccccc1)N1CCOCC1	–	56	0.97
CC(C)C(=N)/N=C(/Nc1ccccc1)N1CCOCC1	–	34	–

SMILES	IA [1]	Lowering [2] [%]	ED30 [3] [mg/kg]
CN(C)/C(Cc1ccccc1)=N/C(=N/c1ccccc1)N1CCOCC1	–	27	–
CC(=N/c1ccccc1)/N=C(/Nc1ccccc1)N1CCOCC1	–	26	–
C/C(=N\C(=N\c1ccccc1)N1CCOCC1)N1CCOCC1	–	24	–
CC/C(=N\C(=N\c1ccccc1)N1CCOCC1)N(C)C	–	43	5.3
C/C(=N\C(=N\c1ccccc1)N1CCOCC1)N1CCCCC1	–	46	5.3
C/N=C(C)\N=C(\Nc1ccccc1)N1CCOCC1	–	45	2.6
CC/N=C(C)\N=C(\Nc1ccccc1)N1CCOCC1	–	48	4.6
CC(=N/CCO)/N=C(/Nc1ccccc1)N1CCOCC1	–	15	–
CCCCN(C)/C(C)=N/C(=N/c1ccccc1)N1CCOCC1	–	33	7.6
CN1CCC/C1=N\C(=N\c1ccccc1)N1CCOCC1 [LINOGLIRIDE]	–	34	6.1
CCC(=N/C)/N=C(/Nc1ccccc1)N1CCOCC1	–	42	–
CN(C)/C(=N/C(=N/c1ccccc1)N1CCOCC1)C1CCCCC1	–	27	–
CC/N=C(\N=C(\Nc1ccccc1)N1CCOCC1)C(C)C	–	26	–
CCOC(=O)C/N=C(C)\N=C(\Nc1ccccc1)N1CCOCC1	inactive	–	–
CC(C)/C(=N\C(=N\c1ccccc1)N1CCOCC1)N(C)C	–	43	4.3
C/N=C(\N=C(\Nc1ccc(F)cc1)N1CCOCC1)C(C)C	–	42	–
CCC/N=C(\N=C(\Nc1ccccc1)N1CCOCC1)C(C)C	–	31	–
CC(=N)/N=C(/Nc1ccccc1)N1CCOCC1	–	21	–
CN(C)/C(=N/C(=N/c1ccccc1)N1CCOCC1)C(C)(C)C	–	40	9.6

From ChEMBL document CHEMBL1127064, “A novel series of N-(1-aminoalkylidene)carboximidamides as potential hypoglycemic agents” (1993)
